The text below walks through data of ChEMBL document CHEMBL3271963, “Relationship between analgetic ED50 dose and time-course brain levels N-alkylnormeperidine homologues” (J Med Chem, 1976).

Data set [1] has as its system Liver. Put plainly: Drug metabolism in iv dosed Swiss-Webster mouse liver assessed as norme-peridine concentration measured per gram of tissue over 5 to 45 mins. Format: ADME, organism-based. The conditions noted are these: in vivo. An outline of the steps:
(§1)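 Mice received a single iv bolus of the ³H-labelled N-alkylnormeperidine into the lateral tail vein (0.033 ml/10 g), with 6 animals per time point. Livers were taken at 5, 10, 20, 30 and 45 min, homogenised in 0.01 N HCl, and spiked with unlabelled parent, normeperidine and a [¹⁴C] internal standard. Samples were basified to pH 12, extracted into C₆H₆ and separated by TLC. Parent and normeperidine were quantified by ³H/¹⁴C ratio, corrected for 5.8% (v/w) residual blood, and integrated over 5–45 min.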

For data set [2], the system named is Liver. The data set can be described thus: Drug metabolism in iv dosed Swiss-Webster mouse liver measured per gram of tissue over 5 to 45 mins. The data set is classed as ADME, organism-based. As to conditions: in vivo. An outline of the steps: as §1
The subject of data set [3] is Mus musculus. Put plainly: Analgetic potency in iv dosed Swiss-Webster mouse. The data set is classed as functional.
The subject of data set [4] is Mus musculus. The data set can be described thus: Analgetic potency in iv dosed Swiss-Webster mouse relative to meperidine. Format: functional.
For a further data set, the system named is Brain. Put plainly: Drug uptake in iv dosed Swiss-Webster mouse brain measured per gram of tissue. Format: ADME, organism-based. The conditions noted are these: in vivo. An outline of the steps: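 Mice received a single iv bolus of the ³H-labelled compound into the tail vein (0.033 ml/10 g). Whole brains were removed at 5, 10, 20, 30 and 45 min (n = 6 per point) and homogenised in 0.01 N HCl with unlabelled carriers and a [¹⁴C]-N-butylnormeperidine internal standard. Samples were basified to pH 12, extracted into benzene and run on TLC. Levels came from ³H/¹⁴C ratios against a standard curve, expressed per gram, with area under the concentration-time curve.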

In general, ED50 refers to the dose that gives a 50% effect, or the effect in half of the subjects. A high value points to weaker potency.

Regarding `CCOC(=O)C1(c2ccccc2)CCN(C)CC1.Cl` [MEPERIDINE HYDROCHLORIDE], the Drug metabolism in the data set on Liver [1] was 1733.1 nmol·min; with Liver [2], 926.7 nmol·min. Moreover, in the data set on Mus musculus [3], the ED50 is 32.8 µmol/kg.
Regarding `CCCCN1CCC(C(=O)OCC)(c2ccccc2)CC1.Cl`, the figures for the Drug metabolism in the data set with Liver [1] and with Liver [2] were 121.7 nmol·min and 83.8 nmol·min, respectively. For the same molecule, the Ratio with Mus musculus [4] turned out to be 1.7. In addition, in the data set with Mus musculus [3], the ED50 was found to be 19.1 µmol/kg. The molecule further yielded a Drug uptake with Brain of 274 nmol·min/g.
On the same counts, the results for `CCCCCCN1CCC(C(=O)OCC)(c2ccccc2)CC1.Cl` are 17.9 nmol·min, 153.3 nmol·min, 8.8, 3.7 µmol/kg and 126 nmol·min/g.
On the same counts, the results for `CCCN1CCC(C(=O)OCC)(c2ccccc2)CC1.Cl` are 917.7 nmol·min, 263.3 nmol·min, 0.7, 45.9 µmol/kg and 828 nmol·min/g.
